Assay [1] in a line: Oxygen radical absorption capacity. The following applies: TEAC units; X = EO or compound. The method, boiled down:
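Peroxyl radical (ROO) scavenging by the oils and individual components, following a published ORAC method, in triplicate. Data are mean ± SD, with significance by ANOVA/Tukey's HSD (p < 0.05).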

Assay [2] is described as follows: ABTS radical cation bleaching assay. The conditions noted are these: TEAC units; X = EO or compound. The method, boiled down: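 ABTS radical cation (ABTS•+) bleaching by essential oils and their individual components, run in triplicate by a published method. Results are given as mean ± SD, compared by ANOVA with Tukey's HSD (p < 0.05).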
Assay [3] in a line: DPPH radical scavenging capacity. The following applies: TEAC units; X = EO or compound. In outline: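 DPPH radical scavenging by essential oils and individual components, by a published method, in triplicate. Values are expressed as μmol TE/mL EO and given as mean ± SD, with ANOVA/Tukey's HSD at p < 0.05.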
Assay [4] can be described thus: Chelating power. The following applies: for ChP: EDTAE units, X = EO or compound. The method, boiled down: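 Ferrous ion chelation by essential oils and their major components, by a published method, in triplicate. Results are expressed as EDTA equivalents per volume of EO, mean ± SD, with ANOVA/Tukey's HSD (p < 0.05).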
A short description of assay [5]: Reducing power. The following applies: AAE units; X = EO or compound. In outline:
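Reduction of potassium ferricyanide by the oils and individual components, by a published method, in triplicate. Results are reported as ascorbic acid equivalents per volume of EO, mean ± SD, with ANOVA/Tukey's HSD (p < 0.05).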

A short description of assay [6]: Thiobarbituric acid reactive substances. The following applies: BHTE units; X = EO or compound. The method, boiled down:
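TBARS formation by oxidation measured in soybean lecithin homogenate as lipid-rich medium, by a published method, in triplicate. Values are expressed as μmol BHTE/mL EO, mean ± SD, with ANOVA/Tukey's HSD (p < 0.05).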

The target in assay [7] is T1, lipoxygenase (LOX) (linoleate:oxygen oxidoreductase, EC 1.13.11.12) (Glycine max, UniProt P08170).
T1 sequence (P08170 1-839): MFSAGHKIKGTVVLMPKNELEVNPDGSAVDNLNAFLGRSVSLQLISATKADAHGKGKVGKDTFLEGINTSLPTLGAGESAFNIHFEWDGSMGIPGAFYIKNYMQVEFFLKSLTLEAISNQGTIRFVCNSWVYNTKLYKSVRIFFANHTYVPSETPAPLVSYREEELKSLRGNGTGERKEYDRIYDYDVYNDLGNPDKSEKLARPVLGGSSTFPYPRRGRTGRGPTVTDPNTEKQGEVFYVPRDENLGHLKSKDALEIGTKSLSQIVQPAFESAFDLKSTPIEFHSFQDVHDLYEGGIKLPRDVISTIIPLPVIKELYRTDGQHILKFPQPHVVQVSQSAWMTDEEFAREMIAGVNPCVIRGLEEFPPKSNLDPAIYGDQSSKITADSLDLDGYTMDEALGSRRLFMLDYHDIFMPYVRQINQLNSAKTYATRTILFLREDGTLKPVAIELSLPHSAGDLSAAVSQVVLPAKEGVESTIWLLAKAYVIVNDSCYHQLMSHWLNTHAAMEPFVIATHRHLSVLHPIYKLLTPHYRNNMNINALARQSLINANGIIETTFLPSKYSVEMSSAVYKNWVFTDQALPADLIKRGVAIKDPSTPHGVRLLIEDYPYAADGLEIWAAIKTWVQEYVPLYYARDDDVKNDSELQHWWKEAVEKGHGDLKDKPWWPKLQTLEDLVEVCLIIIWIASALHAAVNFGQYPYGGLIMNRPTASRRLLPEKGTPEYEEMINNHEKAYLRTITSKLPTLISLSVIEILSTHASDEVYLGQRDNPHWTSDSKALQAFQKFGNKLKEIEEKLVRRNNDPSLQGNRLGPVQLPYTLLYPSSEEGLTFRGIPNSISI
Kind of assay: Lipoxygenase. The assay is classed as biochemical, Glycine max (soybean). The conditions noted are these: soybean LOX, linoleic acid substrate, 25 °C; mean ± SD.

As to `CC(=O)OC1CC2CCC1(C)C2(C)C` (stereo not drawn) [bornyl acetate], in assay [1], the ORAC result is given as “N/D (Activity lower than 0.05 units at a maximum assay concentration of 100 mM)”. Further, in assay [2], the ABTS result is recorded as “N/D (Activity lower than 0.05 units at a maximum assay concentration of 100 mM)”. The DPPH result in assay [3] is “N/D (Activity lower than 0.05 units at a maximum assay concentration of 100 mM)”. Further, in assay [4], the ChP came to 0.1 ± 0.0 μmol EDTAE/mL X. The RdP entry in assay [5] is “N/D (Activity lower than 0.05 units at a maximum assay concentration of 100 mM)”. Also, in assay [6], the TBARS entry is recorded as “N/D (Activity lower than 0.05 units at a maximum assay concentration of 100 mM)”. In addition, in assay [7], the “LOX inhibitory activity, IC50 of main commercially available compounds” value (“LOX inhibitory activity, IC50” for short) is on record as 75 ± 3 μL (Compound)/L.

Take `CC12CCC(CC1=O)C2(C)C` (stereo not drawn) [camphor]: the ORAC result in assay [1] is reported as “N/D (Activity lower than 0.05 units at a maximum assay concentration of 100 mM)”. Also, the ABTS result in assay [2] is given as “N/D (Activity lower than 0.05 units at a maximum assay concentration of 100 mM)”. Further, in assay [3], the DPPH result was “N/D (Activity lower than 0.05 units at a maximum assay concentration of 100 mM)”. In addition, in assay [4], the ChP result was “N/D (Activity lower than 0.05 units at a maximum assay concentration of 100 mM)”. Also, in assay [5], the RdP result is “N/D (Activity lower than 0.05 units at a maximum assay concentration of 100 mM)”. For the same molecule, the TBARS entry in assay [6] was “N/D (Activity lower than 0.05 units at a maximum assay concentration of 100 mM)”. Also, in assay [7], the “LOX inhibitory activity, IC50” value is on record as 422 ± 13 μL (Compound)/L.

`C=C(C)[C@H]1CC=C(C)CC1` [limonene]: in assay [1], the ORAC stood at 0.8 ± 0.1 μmol TE/μL X. In addition, the ABTS in assay [2] came out at 3.6 ± 0.2 μmol TE/mL X. The DPPH entry in assay [3] is “N/D (Activity lower than 0.05 units at a maximum assay concentration of 100 mM)”. This molecule displayed a ChP in assay [4] of 36.7 ± 2.3 μmol EDTAE/mL X. In addition, the RdP result in assay [5] is “N/D (Activity lower than 0.05 units at a maximum assay concentration of 100 mM)”. Moreover, the TBARS entry in assay [6] is “N/D (Activity lower than 0.05 units at a maximum assay concentration of 100 mM)”. Moreover, in assay [7], the “LOX inhibitory activity, IC50” value is 58 ± 5 μL (Compound)/L.

In assay [1], `C=CC(C)(O)CCC=C(C)C` (stereo not drawn) [linalool] gave an ORAC of 1.9 ± 0.1 μmol TE/μL X. The molecule also gave an ABTS in assay [2] of 0.4 ± 0.0 μmol TE/mL X. The DPPH result in assay [3] is listed as “N/D (Activity lower than 0.05 units at a maximum assay concentration of 100 mM)”. In assay [4], the “Chelating power (ChP), result in words” value was “high ChP” and the ChP is recorded as 541.6 ± 32.7 μmol EDTAE/mL X. Moreover, the RdP entry in assay [5] was “N/D (Activity lower than 0.05 units at a maximum assay concentration of 100 mM)”. Besides, in assay [6], the TBARS result is “N/D (Activity lower than 0.05 units at a maximum assay concentration of 100 mM)”. In addition, the “LOX inhibitory activity, IC50” value in assay [7] is 599 ± 8 μL (Compound)/L.

For `Cc1ccc(C(C)C)cc1` [p-cymene], the ORAC entry in assay [1] was “N/D (Activity lower than 0.05 units at a maximum assay concentration of 100 mM)”. In addition, in assay [2], the ABTS is listed as 0.6 ± 0.0 μmol TE/mL X. In addition, in assay [3], the DPPH entry is “N/D (Activity lower than 0.05 units at a maximum assay concentration of 100 mM)”. Besides, in assay [4], the “Chelating power (ChP), result in words” value was “high chelating activity” and the ChP is 124.7 ± 9.8 μmol EDTAE/mL X. Also, the RdP entry in assay [5] was “N/D (Activity lower than 0.05 units at a maximum assay concentration of 100 mM)”. In addition, the TBARS entry in assay [6] is listed as “N/D (Activity lower than 0.05 units at a maximum assay concentration of 100 mM)”. The “LOX inhibitory activity, IC50” value in assay [7] is given as 79 ± 5 μL (Compound)/L.

With `Cc1ccc(C(C)C)c(O)c1` [thymol], the ORAC in assay [1] is 2.1 ± 0.1 μmol TE/μL X. In addition, the ABTS in assay [2] is 6897.1 ± 225.0 μmol TE/mL X. This molecule also came in with a DPPH in assay [3] of 34.9 ± 2.1 μmol TE/mL X. In assay [4], the “Chelating power (ChP), result in words” value is recorded as “do not show any ChP” and the ChP entry is on record as “N/D (Activity lower than 0.05 units at a maximum assay concentration of 100 mM)”. Also, in assay [5], the RdP is 3353.9 ± 133.4 μmol AAE/L X. Besides, in assay [6], the TBARS was found to be 869.4 ± 255.2 μmol BHTE/mL X. Further, the “LOX inhibitory activity, IC50” value in assay [7] is recorded as 23 ± 2 μL (Compound)/L.

The values are drawn from PMC9322249 (Journal of Food and Drug Analysis, 2017).
